Measurements pooled from the literature.
Compare with care: the assays were run in different laboratories.
ADORA1: Adenosine receptor A1 (ADORA1, Homo sapiens, UniProt P30542)
RPS6KB2: Ribosomal protein S6 kinase beta-2 (RPS6KB2, Homo sapiens, UniProt Q9UBS0)
AXL: Tyrosine-protein kinase receptor UFO (AXL, Homo sapiens, UniProt P30530)

`C#Cc1cc(-c2cc(Nc3nc(N[C@@H](C)c4ccc(F)cn4)ncc3Cl)n[nH]2)ccc1C=O` gave an inhibition of 17.4% (RAC-gamma serine/threonine-protein kinase (AKT3, Homo sapiens, UniProt Q9Y243); enzyme activity, inhibitor; 0.2 µM).
For `Cc1cc(F)cc2c(CCC(=O)N[C@@H]3C(=O)NC[C@H]3O)c(-c3ccc(F)cc3)[nH]c12`, the inhibition was 4% (ADORA1; cell-free assay; 10 µM).
With `CCCCC(=O)Nc1ccc(-c2ccc3ncn(CCC)c(=O)c3c2)cn1` the remaining binding was 86% (Serine/threonine-protein kinase 32A (STK32A, Homo sapiens, UniProt Q8WU08); binding, competition with immobilised ligand; 0.5 µM).
For `COc1nc(-c2cccc(-c3ccccc3)c2C)ccc1CNCCNC(=O)CCCCCCCCCCC(=O)N1CCN(CCNC(=O)c2cc3c(=O)n4cccc(C)c4nc3n(CCc3cccs3)c2=N)CC1`, the Dmax was 53.9% (Programmed cell death 1 ligand 1 (CD274, Homo sapiens, UniProt Q9NZQ7); protein level, degrader, western blot; HL-60; 1 µM).
With `NC/C(=C\F)COc1cccc(Cn2c(=S)[nH]c(=O)c3[nH]cnc32)c1` the inhibition was < 50% (ADORA1; ligand displacement, radioligand; 10 µM).
With `Cc1cc(O)c(-c2ccc([C@@H](C)CN(C)C)cc2)c2c1[nH]c(=O)c1sccc12` the inhibition was -3.41% (RPS6KB2; enzyme activity, inhibitor; 0.1 µM).
The remaining activity of `C#Cc1cnc(Nc2ccc(CO)cc2)nc1Nc1ccccc1C(=O)NC` is reported as 1.65% (AXL; enzyme activity, inhibitor; 1 µM).
For `CCN1/C(=C/C(C)=O)Sc2ccc(F)cc21`, the inhibition was 2.48% (ADORA1; ligand displacement, radioligand; 10 µM).
For `CC(C)C[C@H](NC(=O)CNC(=O)[C@H](Cc1ccc(O)cc1)NC(=O)[C@H](CO)NC(=O)[C@H](Cc1c[nH]c2ccccc12)NC(=O)[C@H](Cc1c[nH]cn1)NC(=O)[C@@H]1CCC(=O)N1)C(=O)N[C@@H](CCCNC(=N)N)C(=O)N1CCC[C@H]1C(=O)NCC(N)=O`, the Emax was 100% (Gonadotropin-releasing hormone receptor (GNRHR, Homo sapiens, UniProt P30968); inositol phosphate, agonist, TR-FRET; HEK-293T; 1 h).
`COc1ccc2oc(-c3ccc4nc(N)oc4c3)c/c(=N\c3ccccc3NC(=O)CCN)c2c1` has a remaining binding of 93% (RPS6KB2; binding; 1 µM).
With `C1=C/COCc2cc(ccc2OCCN2CCCC2)Nc2nccc(n2)-c2cccc(c2)COC/1` the remaining binding was 100% (Ephrin type-A receptor 4 (EPHA4, Homo sapiens, UniProt P54764); binding; 0.1 µM).
With `CS(=O)(=NC#N)c1ccccc1Nc1nc(Nc2ccnc(CO)c2)ncc1Cl` (stereo not drawn) the remaining activity was 14.7% (AXL; enzyme activity, inhibitor; 1 µM).
